Assay [1] concerns Mus musculus. Description: Anticonvulsant activity in ip dosed maximal electroshock induced seizure mouse model assessed as suppression of hind limb tonic extension measured at 4 hrs post dose. In kind it is functional. The conditions noted are these: read-out: MED. The gist of the method:
(§1)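 Albino mice given the compound ip, suspended in 0.5% methyl cellulose–water, at 30, 100 and 300 mg/kg. Maximal electroshock by corneal electrodes: 50 mA, 60 Hz, 0.2 s. Abolition of hind limb tonic extension scored as protection. Value is the minimum dose active in half or more of the mice.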
A general note: Protection in the maximal electroshock model is a classic sign of anticonvulsant action.

For assay [2], the system named is Mus musculus. Put plainly: Anticonvulsant activity in ip dosed maximal electroshock induced seizure mouse model assessed as suppression of hind limb tonic extension measured at 0.5 hrs post dose. The class given is functional. The conditions noted are these: read-out: MED. The gist of the method: as §1
Assay [3] addresses T1, Alpha-1A adrenergic receptor (Homo sapiens, UniProt P35348).
T1 sequence (P35348 whole entry): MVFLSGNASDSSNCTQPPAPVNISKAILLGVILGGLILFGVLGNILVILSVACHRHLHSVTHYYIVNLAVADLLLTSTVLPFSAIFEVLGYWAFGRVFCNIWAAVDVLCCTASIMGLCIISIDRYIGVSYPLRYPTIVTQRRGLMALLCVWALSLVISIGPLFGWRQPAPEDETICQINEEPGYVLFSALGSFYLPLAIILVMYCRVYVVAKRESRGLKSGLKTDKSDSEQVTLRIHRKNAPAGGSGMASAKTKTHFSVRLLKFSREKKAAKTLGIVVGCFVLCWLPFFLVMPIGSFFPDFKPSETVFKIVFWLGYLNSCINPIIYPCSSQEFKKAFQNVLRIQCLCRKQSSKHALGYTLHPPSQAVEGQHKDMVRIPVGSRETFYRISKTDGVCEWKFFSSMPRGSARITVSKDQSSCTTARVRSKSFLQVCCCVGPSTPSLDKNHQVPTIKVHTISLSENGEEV
Description: Displacement of [125I]L-762,459 from recombinant human alpha1a adrenergic receptor expressed in mammalian cells measured after 1 hr. The class given is cell-based.

The subject of the next assay is SR. Put plainly: Growth inhibition of human SR cells after 48 hrs by SRB assay. The class given is functional. (In general: Sulforhodamine B stains cellular protein and so reports cell mass.)
The test system of the next assay is CCRF-CEM. Put plainly: cells. The conditions noted are these: Homo sapiens, 48 h.
Another assay has as its system Rattus norvegicus. Put plainly: Anti-inflammatory activity in rat assessed as inhibition of carrageenan-induced hind paw edema at 10 mg/kg, po pretreated for 1 hr followed by carrageenan challenge measured after 3 hrs by plethysmometer relative to control. The class given is functional. The gist of the method:
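Albino rats; carrageenan-induced paw edema test after Winter et al., with diclofenac sodium as reference standard. Percentage reduction in inflammation recorded 3 h after carrageenan, relative to carrageenan-only animals.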
For orientation: The carrageenan paw model is a standard test of acute inflammation.

The next assay concerns Pseudomonas aeruginosa. Description: Antibacterial activity against Pseudomonas aeruginosa MTCC 2581 by spectrophotometric method. The class given is functional. The gist of the method: (§2)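 Serial broth dilution, 200 to 15.625 μg/mL, in nutrient broth, sonicated 10 min. Inoculum gave a starting density of 10^3–10^4 CFU/mL. Flasks were shaken at 200 rpm and 37 °C, and growth followed by the rise in absorbance at 600 nm. MIC is the lowest concentration inhibiting the organism. Controls: compound without inoculum, and inoculum without compound.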

Another assay deals with Klebsiella pneumoniae. Put plainly: Antibacterial activity against Klebsiella pneumoniae MTCC 7028 by spectrophotometric method. The class given is functional. The essentials: as §2
Assay [4] in a line: Antioxidant activity assessed as DPPH free radical scavenging activity at 12.5 ppm after 30 mins in dark by spectrophotometric method relative to control. In kind it is functional. The essentials:
(§3)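 DPPH (1,1-diphenyl-2-picrylhydrazyl) radical scavenging assay. The change in absorbance was read at 517 nm on a spectrophotometer. Activity is given as percent inhibition of the DPPH radical, calculated as (absorbance of control − absorbance of sample)/absorbance of control × 100.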

Assay [5] can be described thus: Antioxidant activity assessed as cupric ion reducing activity by measuring increase in absorbance at 100 ppm by CUPRAC assay. In kind it is functional. The essentials: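 CUPRAC assay. Sample solution was mixed with distilled water, at a pH close to 7. Reduction of Cu(II) to Cu(I) was followed as the increase in absorbance at 450 nm of the reaction mixture.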

Assay [6] in a line: Antioxidant activity assessed as DPPH free radical scavenging activity at 100 ppm after 30 mins in dark by spectrophotometric method relative to control. The class given is functional. The essentials:
as §3

The nature of assay [7]: Antioxidant activity assessed as cupric ion reducing activity by measuring increase in absorbance at 12.5 ppm by CUPRAC assay. The class given is functional. The gist of the method:
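CUPRAC: reduction of Cu(II) to Cu(I) followed by the increase in absorbance at 450 nm. Sample and distilled water were made up to 4 mL total, near pH 7. Compounds were tested at 12.5–100 ppm, with gallic acid and quercetin as standards.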

The next assay deals with Staphylococcus aureus. Description: Antibacterial activity against Staphylococcus aureus MTCC 3160 by spectrophotometric method. The class given is functional. The gist of the method:
as §2

The subject of a further assay is Escherichia coli. Put plainly: Antibacterial activity against Escherichia coli MTCC 443 by spectrophotometric method. The class given is functional. The gist of the method:
as §2

≈ marks a conversion by molar mass, not a printed value.

Take `SC1=NC(n2nc(-c3ccccc3)nc2-c2ccccc2)=CC(c2ccc(-c3ccco3)cc2)N1` (stereo not drawn): the minimal effective dose with Mus musculus [1] amounted to 300 mg/kg; with Mus musculus [2], 30 mg/kg.

As usually defined, the Ki is the dissociation constant of the complex between target and ligand, obtained from inhibition or displacement. With `CC1=C(C(=O)NCCCN2CCC(c3ccc(F)c(F)c3)CC2)[C@@H](c2ccc(F)c(F)c2)NC(=O)N1C`, the Ki in [3] lay within 0.18 to 0.39 nM.

`SC1=NC(n2nc(-c3ccccc3)nc2-c2ccccc2)=CC(c2ccc(Cl)cc2)N1` (stereo not drawn): the minimal effective dose in the assay with Mus musculus [1] was 300 mg/kg; in the assay with Mus musculus [2], 30 mg/kg.

As a reminder, the GI50 is the concentration at which growth is held to half of that of the control. Read a low GI50 as greater sensitivity of the cells. For the molecule `O=c1/c(=C/c2ccc([N+](=O)[O-])o2)sc2n1C(c1ccc3c(c1)OCO3)C=C(c1cc(F)c(Cl)cc1Cl)N=2` (stereo not drawn), the GI50 with SR is 3340 nM; in the assay on CCRF-CEM it was 3240 nM.

In general, inhibition in vivo refers to how much of the control response was suppressed. For `Cc1ccc(C2=C(CC(=O)O)C(c3cccs3)NC(S)=N2)cc1` (stereo not drawn), the inhibition in vivo at 10 mg/kg in the assay with Rattus norvegicus came out at 10%.

As a reminder, the MIC is the lowest concentration that inhibits growth of the organism. As to `CC(=O)C1=C(C)NC(=O)NC1c1ccc(Cl)cc1` (stereo not drawn), the minimal inhibitory concentration (MIC) in the assay with Pseudomonas aeruginosa (read-out: MIC) is 250 µg/mL (≈ 944 µM); with Klebsiella pneumoniae, 31.2 to 62.5 µg/mL (≈ 118 to 236 µM).

As to `O=C(O)c1cc(O)c(O)c(O)c1`, the results for the Activity in assay [4] and in assay [6] were 62.4% and 92.4%, respectively. The absorbance in assay [5] is 1.4.

As to `CCC(=O)C1=C(C)NC(=O)NC1c1ccc(OC)cc1` (stereo not drawn), the absorbance in assay [7] was determined as 0.05. In addition, the MIC is 250 µg/mL (≈ 911 µM) in the assay on Pseudomonas aeruginosa (read-out: MIC), 31.2 to 62.5 µg/mL (≈ 114 to 228 µM) against Klebsiella pneumoniae and 250 µg/mL (≈ 911 µM) against Staphylococcus aureus.

With `CCC(=O)C1=C(C)NC(=O)NC1c1ccc(Cl)cc1` (stereo not drawn), the MIC in the assay with Pseudomonas aeruginosa is 15.6 to 31.2 µg/mL (≈ 56 to 112 µM); with Escherichia coli it was 15.6 to 31.2 µg/mL (≈ 56 to 112 µM); in the assay with Klebsiella pneumoniae it was 31.2 to 62.5 µg/mL (≈ 112 to 224 µM); against Staphylococcus aureus, 62.5 to 125 µg/mL (≈ 224 to 448 µM).

Turning to `COCC1=C(C(=O)NCCCN2CCC(C#N)(c3ccc(F)cc3)CC2)[C@@H](c2ccc(F)cc2)NCN1`, the Ki in assay [3] was found to be 0.17 nM.

For the molecule `COc1ccc(C2NC(S)=NC(c3ccc(Cl)cc3)=C2CC(=O)O)cc1` (stereo not drawn), the inhibition in vivo at 10 mg/kg in the assay with Rattus norvegicus was 35%.

As for `Cc1ccc(C2=C(CC(=O)O)C(c3ccccc3)NC(S)=N2)cc1` (stereo not drawn), the inhibition in vivo at 10 mg/kg in the assay with Rattus norvegicus amounted to 28%.

On to `CC(=O)C1=C(C)NC(=O)NC1c1ccccc1` (stereo not drawn), for which the figures for the MIC in the assay with Pseudomonas aeruginosa (read-out: MIC), against Escherichia coli and with Staphylococcus aureus were 250 µg/mL (≈ 1090 µM), 15.6 to 31.2 µg/mL (≈ 67.7 to 135 µM) and 62.5 to 125 µg/mL (≈ 271 to 543 µM), respectively. For the same molecule, in [5], the absorbance is 0.87. Also, in assay [6], the Activity was determined as 64.4%.

Regarding `COc1ccc(C2NC(S)=NC(c3ccccc3)=C2CC(=O)O)cc1` (stereo not drawn), the inhibition in vivo at 10 mg/kg in the assay on Rattus norvegicus was determined as 32%.

For the molecule `O=C1NC(=O)C(c2ccccc2)(c2ccccc2)N1` [PHENYTOIN], the minimal effective dose with Mus musculus [1] and in the assay with Mus musculus [2] was 30 mg/kg throughout.

Consider `COc1ccc(C2NC(=O)NC(C)=C2C(C)=O)cc1` (stereo not drawn), for which the MIC was 250 µg/mL (≈ 960 µM) in the assay on Pseudomonas aeruginosa (read-out: MIC), 31.2 to 62.5 µg/mL (≈ 120 to 240 µM) with Klebsiella pneumoniae and 62.5 to 125 µg/mL (≈ 240 to 480 µM) against Staphylococcus aureus.

In the assay with Klebsiella pneumoniae, `CC(=O)C1=C(C)NC(=O)NC1c1ccc([N+](=O)[O-])cc1` (stereo not drawn) came in with an MIC of 31.2 to 62.5 µg/mL (≈ 114 to 227 µM).

As for `O=C(O)CC1=C(c2ccccc2)N=C(S)NC1c1cccs1` (stereo not drawn), the inhibition in vivo at 10 mg/kg in the assay with Rattus norvegicus turned out to be 21%.

Take `SC1=NC(n2nc(-c3ccccc3)nc2-c2ccccc2)=CC(c2ccc(Br)cc2)N1` (stereo not drawn): the minimal effective dose with Mus musculus [1] was determined as 300 mg/kg; in the assay on Mus musculus [2], 100 mg/kg.

On to `SC1=NC(n2nc(-c3ccccc3)nc2-c2ccccc2)=CC(c2ccccc2Cl)N1` (stereo not drawn), for which the minimal effective dose in the assay on Mus musculus [1] worked out at 300 mg/kg; in the assay on Mus musculus [2] it was 30 mg/kg.

`O=C(O)CC1=C(c2ccc(Cl)cc2)N=C(S)NC1c1ccccc1` (stereo not drawn): the inhibition in vivo at 10 mg/kg in the assay on Rattus norvegicus was 20%.

As for `O=C(O)CC1=C(c2ccc(Cl)cc2)N=C(S)NC1c1ccc(Cl)cc1` (stereo not drawn), the inhibition in vivo at 10 mg/kg in the assay with Rattus norvegicus came out at 25%.
